The values below come from ChEMBL document CHEMBL1137681, “Design, synthesis and characterization of N9/N7-substituted 6-aminopurines as VEGF-R and EGF-R inhibitors” (Eur J Med Chem, 2009).

A word on the IC50: it is the concentration that gives 50% inhibition. A high value points to weaker potency.

Calls of active or inactive are those of the source. No cut-off for these calls is given here.

The target in experiment [1] is RAC-alpha serine/threonine-protein kinase (Homo sapiens) (UniProt P31749). Put plainly: Inhibition of AKT1 up to 100 uM. The essentials:
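Radiometric kinase assay with recombinant AKT1 (50–400 ng) and GSK3(14-27) peptide substrate. Incubated 80 min at 30 °C, stopped with 2% H3PO4, washed with 0.9% NaCl. IC50 from 10 concentrations in singlicate.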

Experiment [2] has as its target T1, Ephrin type-B receptor 4 (Homo sapiens) (UniProt P54760).
T1 sequence (whole entry): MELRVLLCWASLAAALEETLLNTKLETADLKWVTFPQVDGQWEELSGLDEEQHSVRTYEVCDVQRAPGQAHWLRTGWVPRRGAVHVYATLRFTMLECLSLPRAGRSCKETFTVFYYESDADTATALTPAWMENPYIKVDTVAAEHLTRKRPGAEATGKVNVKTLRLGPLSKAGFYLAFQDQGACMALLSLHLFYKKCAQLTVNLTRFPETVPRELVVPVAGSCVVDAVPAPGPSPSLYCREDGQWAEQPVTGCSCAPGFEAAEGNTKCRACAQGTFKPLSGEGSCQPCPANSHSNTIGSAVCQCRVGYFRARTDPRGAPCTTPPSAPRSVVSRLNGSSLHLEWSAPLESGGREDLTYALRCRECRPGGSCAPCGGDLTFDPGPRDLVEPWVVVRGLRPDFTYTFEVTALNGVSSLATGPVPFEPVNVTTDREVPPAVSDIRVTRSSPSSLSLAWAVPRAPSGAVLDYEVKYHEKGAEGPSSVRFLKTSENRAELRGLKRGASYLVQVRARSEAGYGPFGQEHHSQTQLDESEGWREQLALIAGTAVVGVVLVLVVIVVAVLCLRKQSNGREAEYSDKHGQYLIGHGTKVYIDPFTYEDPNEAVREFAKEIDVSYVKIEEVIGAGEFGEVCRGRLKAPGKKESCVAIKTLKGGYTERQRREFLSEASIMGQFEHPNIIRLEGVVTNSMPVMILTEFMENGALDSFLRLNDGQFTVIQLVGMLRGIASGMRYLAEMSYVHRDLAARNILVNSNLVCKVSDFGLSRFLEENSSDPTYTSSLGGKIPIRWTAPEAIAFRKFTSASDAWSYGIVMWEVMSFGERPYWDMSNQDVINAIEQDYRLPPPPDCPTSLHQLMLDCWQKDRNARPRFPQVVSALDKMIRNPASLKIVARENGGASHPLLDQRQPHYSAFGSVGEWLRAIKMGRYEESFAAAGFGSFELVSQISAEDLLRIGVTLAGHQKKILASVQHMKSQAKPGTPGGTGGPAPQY
As to the kind of experiment: Inhibition of EPHB4 up to 100 uM. The essentials:
(§1)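 Buffer: HEPES-NaOH pH 7.5, Mg2+/Mn2+, vanadate, DTT, PEG20000, 1% DMSO. Incubated 30 °C for 80 min, stopped with 2% H3PO4, washed, and scintillation-counted. IC50 from 10 concentrations in singlicate.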

Experiment [3] addresses Receptor tyrosine-protein kinase erbB-2 (Homo sapiens, UniProt P04626). As to the kind of experiment: Inhibition of ERBB2. A digest of the protocol: as §1
For experiment [4], the target named is Serine/threonine-protein kinase PAK 6 (Homo sapiens) (UniProt Q9NQU5). As to the kind of experiment: Inhibition of human PAK6 at 10 uM.
Experiment [5] addresses Insulin receptor (Homo sapiens) (UniProt P06213). As to the kind of experiment: Inhibition of INSR up to 100 uM.
For experiment [6], the target named is T2, NUAK family SNF1-like kinase 1 (Homo sapiens) (UniProt O60285).
T2 sequence (whole entry): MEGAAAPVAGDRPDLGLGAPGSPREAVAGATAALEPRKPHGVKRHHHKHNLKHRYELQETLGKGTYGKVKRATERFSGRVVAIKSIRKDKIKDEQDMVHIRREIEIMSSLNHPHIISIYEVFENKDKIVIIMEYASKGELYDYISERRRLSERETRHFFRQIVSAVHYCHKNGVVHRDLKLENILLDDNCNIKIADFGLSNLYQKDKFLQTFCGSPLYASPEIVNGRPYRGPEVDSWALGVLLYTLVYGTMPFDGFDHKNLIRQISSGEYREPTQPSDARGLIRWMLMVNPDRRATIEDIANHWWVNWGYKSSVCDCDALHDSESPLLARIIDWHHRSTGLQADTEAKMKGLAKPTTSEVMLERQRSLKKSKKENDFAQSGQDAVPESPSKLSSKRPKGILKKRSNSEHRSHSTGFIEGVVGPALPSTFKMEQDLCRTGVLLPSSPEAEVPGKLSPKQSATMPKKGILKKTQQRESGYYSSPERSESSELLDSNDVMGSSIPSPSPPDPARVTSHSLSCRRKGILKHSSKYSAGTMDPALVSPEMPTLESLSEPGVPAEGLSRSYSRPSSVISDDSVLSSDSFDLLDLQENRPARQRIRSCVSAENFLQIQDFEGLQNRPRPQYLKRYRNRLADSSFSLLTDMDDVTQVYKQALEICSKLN
Put plainly: Inhibition of ARK5 up to 100 uM.

Experiment [7] deals with Mitogen-activated protein kinase kinase kinase 8 (Homo sapiens) (UniProt P41279). As to the kind of experiment: Inhibition of COT.
Experiment [8] concerns the target Platelet-derived growth factor receptor beta (Homo sapiens) (UniProt P09619). Put plainly: Inhibition of PDGFRbeta up to 100 uM.
Experiment [9] has as its target Cyclin-dependent kinase 4/cyclin D1 (Homo sapiens) (UniProt P11802+P24385). Put plainly: Inhibition of CDK4/Cyclin D1 up to 100 uM. Type of experiment: protein-complex assay. The essentials: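 Buffer: HEPES-NaOH pH 7.5, Mg2+/Mn2+, vanadate, DTT, PEG20000, 1% DMSO. Incubated 80 min at 30 °C, stopped with 2% H3PO4, washed with 0.9% NaCl, and counted by scintillation. IC50 from 10 concentrations, singlicate.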

Experiment [10] deals with MAP kinase-interacting serine/threonine-protein kinase 1 (Homo sapiens) (UniProt Q9BUB5). Put plainly: Inhibition of MNK1 at 10 uM.
For experiment [11], the target named is Insulin-like growth factor 1 receptor (Homo sapiens) (UniProt P08069). As to the kind of experiment: Inhibition of IGF1R up to 100 uM. The essentials:
as §1

Experiment [12] has as its target Serine/threonine-protein kinase PLK1 (Homo sapiens) (UniProt P53350). As to the kind of experiment: Inhibition of PLK1 up to 100 uM. The essentials: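 Run in HEPES-NaOH pH 7.5 with MgCl2, MnCl2, orthovanadate, DTT, PEG20000 and 1% DMSO at 30 °C for 80 min. IC50 from 10 concentrations, singlicate.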
Experiment [13] deals with Protein kinase C zeta type (Homo sapiens) (UniProt Q05513). As to the kind of experiment: Inhibition of human PKCzeta at 10 uM.
Experiment [14] deals with Focal adhesion kinase 1 (Homo sapiens) (UniProt Q05397). Put plainly: Inhibition of FAK up to 100 uM. The essentials: as §1
For experiment [15], the target named is Vascular endothelial growth factor receptor 2 (Homo sapiens, UniProt P35968). Put plainly: Inhibition of VEGFR2.
The test system of experiment [16] is Serine/threonine-protein kinase B-raf (Homo sapiens), P15056 [V600E]. Put plainly: Inhibition of BRAF V600E mutant.
A further experiment deals with Angiopoietin-1 receptor (Homo sapiens, UniProt Q02763). Put plainly: Inhibition of TIE2.
Sequence of Angiopoietin-1 receptor (Q02763 whole entry): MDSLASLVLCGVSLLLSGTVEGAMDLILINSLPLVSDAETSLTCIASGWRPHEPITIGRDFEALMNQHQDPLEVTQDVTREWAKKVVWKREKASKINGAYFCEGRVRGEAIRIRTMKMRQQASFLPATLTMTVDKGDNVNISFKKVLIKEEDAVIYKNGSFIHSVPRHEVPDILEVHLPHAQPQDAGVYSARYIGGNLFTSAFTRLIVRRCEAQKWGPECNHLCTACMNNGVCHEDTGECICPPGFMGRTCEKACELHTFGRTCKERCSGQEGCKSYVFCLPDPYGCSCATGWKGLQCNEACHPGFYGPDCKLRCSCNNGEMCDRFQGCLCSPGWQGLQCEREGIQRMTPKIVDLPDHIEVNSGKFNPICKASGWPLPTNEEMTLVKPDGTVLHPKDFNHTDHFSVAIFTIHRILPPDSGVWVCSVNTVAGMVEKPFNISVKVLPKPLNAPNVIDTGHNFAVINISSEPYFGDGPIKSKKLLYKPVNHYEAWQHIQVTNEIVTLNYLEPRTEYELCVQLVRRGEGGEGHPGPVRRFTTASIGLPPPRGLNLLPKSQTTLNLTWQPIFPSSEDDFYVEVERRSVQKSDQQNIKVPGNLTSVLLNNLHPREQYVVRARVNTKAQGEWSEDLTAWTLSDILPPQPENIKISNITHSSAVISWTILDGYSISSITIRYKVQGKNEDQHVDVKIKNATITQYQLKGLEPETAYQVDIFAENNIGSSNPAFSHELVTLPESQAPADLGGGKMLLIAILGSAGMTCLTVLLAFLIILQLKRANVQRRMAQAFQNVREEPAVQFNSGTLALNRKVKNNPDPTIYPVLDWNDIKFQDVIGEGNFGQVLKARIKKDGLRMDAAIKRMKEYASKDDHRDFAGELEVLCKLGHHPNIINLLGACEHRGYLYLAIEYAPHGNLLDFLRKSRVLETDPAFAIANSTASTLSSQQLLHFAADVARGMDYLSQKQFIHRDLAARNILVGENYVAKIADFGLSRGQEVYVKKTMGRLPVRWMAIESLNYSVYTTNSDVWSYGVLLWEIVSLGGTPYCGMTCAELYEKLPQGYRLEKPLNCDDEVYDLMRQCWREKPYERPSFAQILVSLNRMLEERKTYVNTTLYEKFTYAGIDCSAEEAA

Sequence of Serine/threonine-protein kinase B-raf (Homo sapiens), P15056 [V600E] (P15056 whole entry V600E): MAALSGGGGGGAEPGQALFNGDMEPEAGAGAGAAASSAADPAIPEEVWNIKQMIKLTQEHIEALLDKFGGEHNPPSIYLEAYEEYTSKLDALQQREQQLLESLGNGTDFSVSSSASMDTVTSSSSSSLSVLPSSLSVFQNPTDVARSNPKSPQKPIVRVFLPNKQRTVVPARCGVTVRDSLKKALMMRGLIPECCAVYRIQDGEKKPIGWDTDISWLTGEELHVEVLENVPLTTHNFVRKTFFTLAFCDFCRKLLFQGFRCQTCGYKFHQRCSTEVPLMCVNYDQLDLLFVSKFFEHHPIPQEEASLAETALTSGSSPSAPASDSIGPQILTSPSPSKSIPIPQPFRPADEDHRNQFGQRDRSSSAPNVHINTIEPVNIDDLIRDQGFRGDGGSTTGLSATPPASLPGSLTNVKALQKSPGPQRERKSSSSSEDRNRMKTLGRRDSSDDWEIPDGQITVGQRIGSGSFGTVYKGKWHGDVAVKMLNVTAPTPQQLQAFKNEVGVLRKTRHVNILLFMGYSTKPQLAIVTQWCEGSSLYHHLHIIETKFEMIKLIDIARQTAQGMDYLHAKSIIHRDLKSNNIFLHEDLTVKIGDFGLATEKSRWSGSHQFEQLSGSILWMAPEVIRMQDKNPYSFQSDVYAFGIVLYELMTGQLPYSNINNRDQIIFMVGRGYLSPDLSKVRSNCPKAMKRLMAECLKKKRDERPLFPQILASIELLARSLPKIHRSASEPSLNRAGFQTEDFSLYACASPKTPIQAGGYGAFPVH
Sequence of Vascular endothelial growth factor receptor 2 (P35968 whole entry): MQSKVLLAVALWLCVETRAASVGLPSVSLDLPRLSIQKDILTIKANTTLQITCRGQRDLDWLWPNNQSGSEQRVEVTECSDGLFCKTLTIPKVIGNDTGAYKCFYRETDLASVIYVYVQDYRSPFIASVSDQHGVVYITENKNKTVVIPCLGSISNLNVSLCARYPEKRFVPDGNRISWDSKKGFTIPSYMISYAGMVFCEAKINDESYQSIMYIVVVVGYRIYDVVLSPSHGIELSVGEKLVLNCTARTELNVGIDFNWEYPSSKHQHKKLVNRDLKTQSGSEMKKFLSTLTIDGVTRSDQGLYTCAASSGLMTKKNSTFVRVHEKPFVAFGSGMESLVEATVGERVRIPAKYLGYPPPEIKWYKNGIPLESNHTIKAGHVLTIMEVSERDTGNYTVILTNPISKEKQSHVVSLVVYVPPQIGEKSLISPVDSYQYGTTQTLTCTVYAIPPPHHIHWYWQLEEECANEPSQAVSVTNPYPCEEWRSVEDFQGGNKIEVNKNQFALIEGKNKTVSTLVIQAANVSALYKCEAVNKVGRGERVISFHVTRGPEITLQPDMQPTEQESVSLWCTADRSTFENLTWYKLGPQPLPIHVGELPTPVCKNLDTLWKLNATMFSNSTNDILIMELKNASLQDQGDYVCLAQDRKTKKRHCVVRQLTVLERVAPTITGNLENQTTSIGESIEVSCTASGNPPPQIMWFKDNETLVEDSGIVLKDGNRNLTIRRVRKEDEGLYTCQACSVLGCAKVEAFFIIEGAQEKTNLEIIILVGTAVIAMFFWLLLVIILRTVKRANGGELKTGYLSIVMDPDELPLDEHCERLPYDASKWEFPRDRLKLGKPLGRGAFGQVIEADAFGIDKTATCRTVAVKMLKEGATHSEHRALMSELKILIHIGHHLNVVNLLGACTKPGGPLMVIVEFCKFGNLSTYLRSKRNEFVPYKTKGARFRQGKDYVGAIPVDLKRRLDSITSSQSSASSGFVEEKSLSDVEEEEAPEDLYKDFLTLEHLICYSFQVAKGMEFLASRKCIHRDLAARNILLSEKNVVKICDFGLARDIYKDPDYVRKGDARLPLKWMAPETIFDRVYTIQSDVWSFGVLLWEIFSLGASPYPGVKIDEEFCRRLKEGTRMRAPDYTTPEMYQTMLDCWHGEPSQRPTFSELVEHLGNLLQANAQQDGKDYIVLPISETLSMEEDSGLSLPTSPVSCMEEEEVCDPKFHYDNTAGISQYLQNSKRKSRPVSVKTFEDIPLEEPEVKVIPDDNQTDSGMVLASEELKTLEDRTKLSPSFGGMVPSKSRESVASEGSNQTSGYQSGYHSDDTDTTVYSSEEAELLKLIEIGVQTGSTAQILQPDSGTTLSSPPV
Sequence of RAC-alpha serine/threonine-protein kinase (Homo sapiens) (P31749 whole entry): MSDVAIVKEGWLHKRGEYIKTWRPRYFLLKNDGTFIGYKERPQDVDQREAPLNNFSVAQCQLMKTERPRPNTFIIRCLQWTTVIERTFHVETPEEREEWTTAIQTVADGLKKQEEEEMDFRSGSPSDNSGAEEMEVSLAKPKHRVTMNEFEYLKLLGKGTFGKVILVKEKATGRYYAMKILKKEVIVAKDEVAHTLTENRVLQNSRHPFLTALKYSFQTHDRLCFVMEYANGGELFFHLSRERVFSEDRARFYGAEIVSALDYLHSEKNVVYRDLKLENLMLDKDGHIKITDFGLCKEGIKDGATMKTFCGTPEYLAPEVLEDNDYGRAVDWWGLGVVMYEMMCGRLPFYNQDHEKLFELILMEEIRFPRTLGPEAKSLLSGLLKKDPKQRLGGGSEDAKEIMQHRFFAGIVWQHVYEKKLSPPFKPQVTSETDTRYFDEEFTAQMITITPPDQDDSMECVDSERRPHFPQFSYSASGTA
Sequence of Insulin-like growth factor 1 receptor (Homo sapiens) (P08069 31-736 limits assumed): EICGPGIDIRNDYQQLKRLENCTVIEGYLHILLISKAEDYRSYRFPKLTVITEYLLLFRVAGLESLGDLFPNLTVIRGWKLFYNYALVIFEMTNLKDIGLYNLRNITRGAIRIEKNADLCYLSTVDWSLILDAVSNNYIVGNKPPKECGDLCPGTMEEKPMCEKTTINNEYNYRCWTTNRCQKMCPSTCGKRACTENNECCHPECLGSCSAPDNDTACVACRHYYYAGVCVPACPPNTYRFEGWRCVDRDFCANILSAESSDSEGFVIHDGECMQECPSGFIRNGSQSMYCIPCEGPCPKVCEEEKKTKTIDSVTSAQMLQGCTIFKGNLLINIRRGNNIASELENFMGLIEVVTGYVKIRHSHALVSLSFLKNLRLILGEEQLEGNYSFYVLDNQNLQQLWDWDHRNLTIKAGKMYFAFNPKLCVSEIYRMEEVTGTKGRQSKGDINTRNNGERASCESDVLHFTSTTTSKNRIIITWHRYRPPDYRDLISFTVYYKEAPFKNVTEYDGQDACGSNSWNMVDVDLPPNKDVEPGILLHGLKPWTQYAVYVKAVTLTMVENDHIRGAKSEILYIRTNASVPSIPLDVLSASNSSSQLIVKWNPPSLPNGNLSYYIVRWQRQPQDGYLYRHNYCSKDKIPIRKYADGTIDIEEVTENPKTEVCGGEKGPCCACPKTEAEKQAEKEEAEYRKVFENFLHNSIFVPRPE
Sequence of Insulin-like growth factor 1 receptor (Homo sapiens) (P08069 741-1367 limits assumed): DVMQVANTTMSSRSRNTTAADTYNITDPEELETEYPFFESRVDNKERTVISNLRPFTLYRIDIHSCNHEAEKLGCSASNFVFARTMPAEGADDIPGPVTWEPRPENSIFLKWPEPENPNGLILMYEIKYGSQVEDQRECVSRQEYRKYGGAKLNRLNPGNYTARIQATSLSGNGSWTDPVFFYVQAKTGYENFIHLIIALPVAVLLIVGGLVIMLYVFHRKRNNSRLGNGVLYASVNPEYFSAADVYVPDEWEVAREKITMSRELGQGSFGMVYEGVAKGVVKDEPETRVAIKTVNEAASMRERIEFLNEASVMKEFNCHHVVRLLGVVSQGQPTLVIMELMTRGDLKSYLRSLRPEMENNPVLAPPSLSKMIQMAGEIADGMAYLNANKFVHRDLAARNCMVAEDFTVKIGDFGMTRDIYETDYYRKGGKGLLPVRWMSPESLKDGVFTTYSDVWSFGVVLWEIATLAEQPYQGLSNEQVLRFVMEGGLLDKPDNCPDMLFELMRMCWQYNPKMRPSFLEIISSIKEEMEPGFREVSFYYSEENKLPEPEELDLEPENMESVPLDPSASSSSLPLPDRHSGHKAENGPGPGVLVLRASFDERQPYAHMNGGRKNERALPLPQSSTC

With `Nc1ncnc2ncn(CC(=O)c3c[nH]c4ccccc34)c12`, the inhibition entry in [1], in [2], in [3], in [4], in experiment [5] and in experiment [6] was “inactive” in each case. Further, the inhibition entry in experiment [7], in experiment [8], in experiment [9], in [10], in experiment [11] and in experiment [12] was “inactive” each time. Further, the inhibition entry in experiment [13], in [14] and in experiment [16] was “inactive” throughout. Besides, the values for the IC50 (in [15]; at Angiopoietin-1 receptor) were 30 µM and 95 µM, respectively.
